In brackets after ≈: the same amount, converted by molar mass. Activity calls are given as the source filed them. The rule behind the calls is not given here.
Experiments:
BXPC-3 = assay: Growth inhibition of human BXPC3 cells; type: functional
OVCAR-3 = assay: Growth inhibition of human OVCAR-3 cells; type: functional
Procedure, shortened: (§1)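 NCI 60-cell-line screen run by the standard NCI protocol. Each test agent ran in quadruplicate, with a top concentration of 10^-5 M and five log-spaced dilutions. GI50 values were averaged and reported as negative log GI50.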

SF-295 = assay: Growth inhibition of human SF295 cells; type: functional
Procedure, shortened: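 NCI human tumor cell line panel screen run to the standard NCI protocol. Each compound tested in quadruplicate with a top concentration of 10^-5 M and five log-spaced dilutions. GI50 values were averaged across replicates and reported as negative log GI50.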

NCI-H460 = assay: Growth inhibition of human NCI-H460 cells; type: functional; procedure, shortened: as §1
KM-20L2 = assay: Growth inhibition of human KM20L2 cells; type: functional
DU-145 = assay: Growth inhibition of human DU145 cells; type: functional; procedure, shortened: as §1
P388 = assay: Growth inhibition of mouse P388 cells; type: functional
Candida albicans = assay: Antifungal activity against Candida albicans ATCC 90028 at 100 ug/disk by disk diffusion method; type: functional, organism-based
Cryptococcus neoformans = assay: Antifungal activity against Cryptococcus neoformans ATCC 90112 at 100 ug/disk by disk diffusion method; type: functional, organism-based
Micrococcus luteus = assay: Antibacterial activity against Micrococcus luteus Presque Isle 456 by disk diffusion method; type: functional
Staphylococcus aureus = assay: Antibacterial activity against Staphylococcus aureus ATCC 29213 at 100 ug/disk by disk diffusion method; type: functional, organism-based
Enterococcus faecalis = assay: Antibacterial activity against Enterococcus faecalis ATCC 29212 at 100 ug/disk by disk diffusion method; type: functional, organism-based
Bacillus subtilis = assay: Antibacterial activity against Bacillus subtilis Presque Isle 620 at 100 ug/disk by disk diffusion method; type: functional, organism-based
Streptococcus pneumoniae = assay: Antibacterial activity against Streptococcus pneumoniae ATCC 6303 at 100 ug/disk by disk diffusion method; type: functional, organism-based
[1] = test system: Stenotrophomonas maltophilia; assay: Antibacterial activity against Stenotrophomonas maltophilia ATCC 13637 at 100 ug/disk by disk diffusion method; type: functional, organism-based
Escherichia coli = assay: Antibacterial activity against Escherichia coli ATCC 25922 at 100 ug/disk by disk diffusion method; type: functional, organism-based
Neisseria gonorrhoeae = assay: Antibacterial activity against Neisseria gonorrhoeae ATCC 49226 by disk diffusion method; type: functional

Compound: C/C=C(/C)C(=O)OCc1nccc2c1C(=O)C(NC)=C(C)C2=O [CRIBROSTATIN 4]
- GI50 (BXPC-3): 0.29 µg/mL (≈ 0.923 µM)
- GI50 (OVCAR-3): 0.18 µg/mL (≈ 0.573 µM)
- GI50 (SF-295): 0.36 µg/mL (≈ 1.15 µM)
- GI50 (NCI-H460): 0.22 µg/mL (≈ 0.7 µM)
- GI50 (KM-20L2): 0.14 µg/mL (≈ 0.445 µM)
- GI50 (DU-145): 0.3 µg/mL (≈ 0.954 µM)
- GI50 (P388): 0.045 µg/mL (≈ 0.143 µM)
- EC50 (P388; read-out: ED50 (the source's name)): 0.045 µg/mL (≈ 0.143 µM)
- Activity (Candida albicans): inactive
- Activity (Cryptococcus neoformans): inactive
- MIC (Micrococcus luteus): 50 µg/disc
- Activity (Staphylococcus aureus): inactive
- Activity (Enterococcus faecalis): inactive
- Activity (Bacillus subtilis): inactive
- Activity (Streptococcus pneumoniae): inactive
- Activity [1]: inactive
- Activity (Escherichia coli): inactive
- MIC (Neisseria gonorrhoeae): 6.25 µg/disc

Source: ChEMBL document CHEMBL1142628, “Antineoplastic agents 430. Isolation and structure of cribrostatins 3, 4, and 5 from the republic of maldives cribrochalina species” (2000)
